In brackets after ≈: the same amount, converted by molar mass.
How the values were obtained:
[1] = system: Staphylococcus aureus; test: Antimicrobial activity against methicillin-susceptible Staphylococcus aureus 25923 infected in BALB/cAnNCr mouse assessed as decrease in bacterial density in lungs at 1 to 25 mg/kg, sc administered as 1 to 5 times/day after 24 hrs […] relative to control; format: functional; conditions: dose mg/kg 1-5; route subcutaneous
In short: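 Neutropenic mice given oral S. aureus inoculum (10^7 CFU/ml in 3% mucin). s.c. dosing of 1–25 mg/kg, once to five times daily, began 6 h post-infection and ran 24 h, five mice per group, with sham-treated controls. Lung homogenates were plated on blood and Columbia agar at 35°C up to 48 h. Log10 CFU/ml at 24 h was compared with untreated controls.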

[2] = fT>MIC required for stasis inhibition of community acquired methicillin-resistant Staphylococcus aureus 147 infection in neutropenic BALB/cAnNCr mouse; format: functional
In short: (§1)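 Same neutropenic murine pneumonia model, with 24-h lung log10 CFU change (5 mice per group; 1–25 mg/kg s.c., 1–5 times daily). […] ED50, ED80 and stasis exposures were taken from a sigmoid Emax fit for each isolate.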

[3] = fT>MIC required for stasis inhibition of community acquired methicillin-resistant Staphylococcus aureus 146 infection in neutropenic BALB/cAnNCr mouse; format: functional; in short: as §1
[4] = fT>MIC required for stasis inhibition of community acquired methicillin-resistant Staphylococcus aureus 144 infection in neutropenic BALB/cAnNCr mouse; format: functional; in short: as §1
[5] = fT>MIC required for stasis inhibition of hospital acquired methicillin-resistant Staphylococcus aureus 152 infection in neutropenic BALB/cAnNCr mouse; format: functional; in short: as §1
[6] = fT>MIC required for stasis inhibition of hospital acquired methicillin-resistant Staphylococcus aureus 149 infection in neutropenic BALB/cAnNCr mouse; format: functional; in short: as §1
[7] = fT>MIC required for stasis inhibition of methicillin-suceptible Staphylococcus aureus 29213 infection in neutropenic BALB/cAnNCr mouse; format: functional
[8] = fT>MIC required for stasis inhibition of methicillin-susceptible Staphylococcus aureus 25923 infection in neutropenic BALB/cAnNCr mouse; format: functional
[9] = fT>MIC required for 50% inhibition of community acquired Staphylococcus aureus 147 infection in neutropenic BALB/cAnNCr mouse; format: functional
[10] = fT>MIC required for 50% inhibition of community acquired Staphylococcus aureus 144 infection in neutropenic BALB/cAnNCr mouse; format: functional; in short: as §1
[11] = fT>MIC required for 50% inhibition of hospital acquired Staphylococcus aureus 149 infection in neutropenic BALB/cAnNCr mouse; format: functional
[12] = fT>MIC required for 50% inhibition of hospital acquired methicillin-resistant Staphylococcus aureus 56 infection in neutropenic BALB/cAnNCr mouse; format: functional; in short: as §1
[13] = fT>MIC required for 80% inhibition of hospital acquired methicillin-resistant Staphylococcus aureus 152 infection in neutropenic BALB/cAnNCr mouse; format: functional; in short: as §1
[14] = fT>MIC required for 80% inhibition of hospital acquired methicillin-resistant Staphylococcus aureus 56 infection in neutropenic BALB/cAnNCr mouse; format: functional; in short: as §1
[15] = fAUC/MIC in neutropenic BALB/cAnNCr mouse plasma infected with Staphylococcus aureus at 1 to 25 mg/kg, sc administered 1 to 5 times/day after 24 hrs by HPLC; format: functional; conditions: route subcutaneous
In short: (§2)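 Exposure indices used free plasma drug, correcting with 19% mouse protein binding supplied by the sponsor. The regimens were s.c. 1–25 mg/kg given 1–5 times daily for 24 h to neutropenic mice with S. aureus pneumonia. MICs were determined in triplicate by CLSI broth microdilution. PK came from the single-dose HPLC study.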

[16] = fT>MIC in neutropenic BALB/cAnNCr mouse plasma infected with Staphylococcus aureus at 1 to 25 mg/kg, sc administered 1 to 5 times/day after 24 hrs HPLC; format: functional; conditions: route subcutaneous; in short: as §2
[17] = Elimination clearance in neutropenic BALB/cAnNCr mouse infected with Staphylococcus aureus at 10 mg/kg, sc administered as single dose after 6 hrs of infection; format: ADME, organism-based; set-up: dose 10 mg/kg, route subcutaneous; conditions: in vivo
In short: (§3)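 Neutropenic female mice (cyclophosphamide i.p. 250 mg/kg day −4, 100 mg/kg day −1) with HA-MRSA 56 pneumonia (oral inoculum, 10^7 CFU/ml in 3% mucin). Single s.c. dose in sterile water. Plasma by intracardiac puncture at 0.25–4 h, six mice per time point, stabilized with citric acid. Assayed by validated HPLC (LOQ 0.01 µg/ml). Parameters from one-compartment analysis.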

[18] = Elimination clearance in neutropenic BALB/cAnNCr mouse infected with Staphylococcus aureus at 1 mg/kg, sc administered as single dose after 6 hrs of infection; format: ADME, organism-based; set-up: dose 1 mg/kg, route subcutaneous; conditions: in vivo; in short: as §3
[19] = system: Mus musculus; test: Volume of distribution in neutropenic BALB/cAnNCr mouse infected with Staphylococcus aureus at 25 mg/kg, sc administered as single dose after 6 hrs of infection; format: ADME, organism-based; set-up: dose 25 mg/kg, route subcutaneous; conditions: in vivo; in short: as §3
[20] = system: Mus musculus; test: Volume of distribution in neutropenic BALB/cAnNCr mouse infected with Staphylococcus aureus at 10 mg/kg, sc administered as single dose after 6 hrs of infection; format: ADME, organism-based; set-up: dose 10 mg/kg, route subcutaneous; conditions: in vivo; in short: as §3
[21] = AUC (0 to infinity) in neutropenic BALB/cAnNCr mouse infected with Staphylococcus aureus at 25 mg/kg, sc administered as single dose after 6 hrs of infection; format: ADME, organism-based; set-up: time infinity, dose 25 mg/kg, route subcutaneous; conditions: plasma; in short: as §3
[22] = Tmax in neutropenic BALB/cAnNCr mouse infected with Staphylococcus aureus at 1 mg/kg, sc administered as single dose after 6 hrs of infection; format: ADME, organism-based; set-up: dose 1 mg/kg, route subcutaneous; conditions: in vivo; in short: as §3
[23] = Cmax in neutropenic BALB/cAnNCr mouse infected with Staphylococcus aureus at 10 mg/kg, sc administered as single dose after 6 hrs of infection; format: ADME, organism-based; set-up: dose 10 mg/kg, route subcutaneous; conditions: in vivo; in short: as §3
[24] = system: Staphylococcus aureus; test: Antimicrobial activity against methicillin-susceptible Staphylococcus aureus ATCC 29213 by broth microdilution method; format: functional
In short: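 Broth microdilution run in triplicate following CLSI guidelines. Isolates were stored at –80°C in double-strength skim milk and subcultured twice on Trypticase soy agar with 5% sheep blood before testing.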

[25] = system: Staphylococcus aureus; test: Antimicrobial activity against community acquired methicillin-resistant Staphylococcus aureus 144 infected in BALB/cAnNCr mouse assessed as decrease in bacterial density in lungs at 1 to 25 mg/kg, sc administered as 1 to 5 times/day after 24 hrs […] relative to control; format: functional; conditions: route subcutaneous
In short: (§4)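 Female BALB/cAnNCr mice (7–9 weeks) were made neutropenic with cyclophosphamide i.p. at 250 mg/kg on day −4 and 100 mg/kg on day −1. Under isoflurane, mice received an oral inoculum in 3% mucin/saline, with nostrils blocked until aspiration. Drug (1–25 mg/kg s.c., once to five times daily, water vehicle) or sham started 6 h post-inoculation. Lungs were harvested at 24 h, homogenized and plated on blood and Columbia agar at 35°C. Mean log10 CFU/ml was compared with the 0-h untreated baseline; 5 mice per group.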

[26] = system: Staphylococcus aureus; test: Antimicrobial activity against community acquired methicillin-resistant Staphylococcus aureus 146 infected in BALB/cAnNCr mouse assessed as decrease in bacterial density in lungs at 1 to 25 mg/kg, sc administered as 1 to 5 times/day after 24 hrs […] relative to control; format: functional; conditions: route subcutaneous; in short: as §4
[27] = system: Staphylococcus aureus; test: Antimicrobial activity against community acquired methicillin-resistant Staphylococcus aureus 147 infected in BALB/cAnNCr mouse assessed as decrease in bacterial density in lungs at 1 to 25 mg/kg, sc administered as 1 to 5 times/day after 24 hrs […] relative to control; format: functional; conditions: route subcutaneous; in short: as §4

In the case of `Nc1nc(/C(=N/O)C(=O)N[C@@H]2C(=O)N3C(C(=O)O)=C(/C=C4\CCN([C@@H]5CCNC5)C4=O)CS[C@H]23)ns1` [CEFTOBIPROLE], the log10cfu [1] is reported as 4.2, the “fT>MIC” value [2] is reported as 14.9% and the “fT>MIC” value [3] is reported as 5.6%. The “fT>MIC” value [4] was 13.6%, the “fT>MIC” value [5] was 13.4% and the “fT>MIC” value [6] was 6.6%. The “fT>MIC” value [7] was 13.3%, the “fT>MIC” value [8] was 7.6% and the “fT>MIC” value [9] was 17.1%. For the same compound, the “fT>MIC” value [10] was 13.8%, the “fT>MIC” value [11] was 8.6% and the “fT>MIC” value [12] was 13.7%. The “fT>MIC” value [13] was 15.9%, the “fT>MIC” value [14] was 15.5% and the fAUC/MIC [15] was 2. The “fT>MIC” value [16] was 3%, the CL/F [17] was 10.5 mL/min/kg and the CL/F [18] was 9 mL/min/kg. It also gave a Vd [19] of 0.41 L/kg, a Vd [20] of 0.38 L/kg and an AUC(0-inf) [21] of 35200 ng·h/mL. It also gave a Tmax [22] of 28.8 min, a Cmax [23] of 19800 ng/mL and an MIC [24] of 0.25 µg/mL (≈ 0.468 µM). For the same compound, the log10cfu [25] was 2.9, the log10cfu [26] was 3.6 and the log10cfu [27] was 3.2.

Reference: ChEMBL document CHEMBL1275429, “Pharmacodynamic characterization of ceftobiprole in experimental pneumonia caused by phenotypically diverse Staphylococcus aureus strains” (Antimicrob Agents Chemother, 2008)
